ChEMBL document CHEMBL4346727, “Synthesis and pharmacological evaluation of novel N-Mannich bases derived from 5,5-diphenyl and 5,5-di(propan-2-yl)imidazolidine-2,4-dione core” (Bioorg Med Chem Lett, 2019)
Calls of active or inactive are those of the source. Unless noted, no cut-off for these calls is given here.

Legend:
[1] = test system: Mus musculus; test: Potency index, ratio of phenytoin ED50 to compound ED50 for anticonvulsant activity protection against subcutaneous pentylenetetrazole-induced seizures in ip dosed CD1 mouse; type: functional
[2] = test system: Mus musculus; test: Anticonvulsant activity in CD1 mouse assessed as protection against 50 mA current-induced seizure at 300 mg/kg, ip and measured after 4 hrs by maximal electroshock seizure test; type: functional, organism-based
How it was run: (§1)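 Mice were screened after intraperitoneal doses of 30, 100 and 300 mg/kg in the maximal electroshock and subcutaneous pentylenetetrazole tests, examined at 0.5 and 4 h. The value recorded is the minimum dose showing activity. No activity up to 300 mg/kg is scored as absent.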

[3] = test system: Mus musculus; test: Anticonvulsant activity in ip dosed CD1 mouse assessed as time to peak effect on protection against 50 mA current-induced seizures; type: functional
How it was run: (§2)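 Median effective doses were quantified in the maximal electroshock, subcutaneous pentylenetetrazole and 6 Hz tests after intraperitoneal dosing in mice or oral dosing in rats, at the time of peak effect. ED50 values are reported with ranges in parentheses.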

[4] = Neurotoxicity in ip dosed CD1 mouse assessed as time to peak effect by rotarod test; type: toxicity, organism-based; settings: in vivo
[5] = test system: Mus musculus; test: Anticonvulsant activity in CD1 mouse assessed as protection against 50 mA current-induced seizure at 300 mg/kg, ip and measured after 0.5 hrs by maximal electroshock seizure test; type: functional, organism-based; how it was run: as §1
[6] = Neurotoxicity in ip dosed CD1 mouse model by rotarod test; type: toxicity, organism-based; settings: in vivo
[7] = Neurotoxicity in CD1 mouse at 300 mg/kg, ip and measured after 4 hrs hrs by rotarod test; type: toxicity, organism-based; settings: in vivo
How it was run: (§3)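 Mice dosed intraperitoneally at 30, 100 and 300 mg/kg, then tested on the rotarod at 0.5 h and 4 h. The value recorded is the minimum dose at which neurotoxicity appeared. A dash means no neurotoxicity at the top dose of 300 mg/kg.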

[8] = test system: Mus musculus; test: Anticonvulsant activity in CD1 mouse assessed as protection against subcutaneous pentylenetetrazole-induced seizures at 300 mg/kg, ip and measured after 0.5 hrs; type: functional, organism-based; how it was run: as §1
[9] = Protection index, ratio of TD50 for neurotoxicity in ip dosed CD1 mouse by rotarod test to ED50 for anticonvulsant activity in ip dosed CD1 mouse model of subcutaneous PTZ-induced seizures; type: toxicity, organism-based; settings: in vivo, read-out: Ratio TD50/ED50
[10] = test system: Mus musculus; test: Anticonvulsant activity in ip dosed CD1 mouse assessed as time to peak effect on protection against subcutaneous pentylenetetrazole-induced seizures; type: functional; how it was run: as §2
[11] = test system: Mus musculus; test: Anticonvulsant activity in ip dosed CD1 mouse assessed as protection against subcutaneous pentylenetetrazole-induced seizures and measured after 4 hrs; type: functional; settings: CD1, 4 h, read-out: MED; how it was run: as §1
[12] = Neurotoxicity in ip dosed CD1 mouse and measured after 0.5 hrs by rotarod test; type: toxicity, organism-based; settings: in vivo; how it was run: as §3
[13] = test system: Mus musculus; test: Anticonvulsant activity in ip dosed CD1 mouse assessed as protection against subcutaneous pentylenetetrazole-induced seizures; type: functional; how it was run: as §2
[14] = test system: Mus musculus; test: Anticonvulsant activity in ip dosed CD1 mouse assessed as time to peak effect on protection against 32 mA current-induced seizure by 6 Hz psychomotor seizure test; type: functional; how it was run: as §2

With CC(C)C1(C(C)C)NC(=O)N(CN2CCN(CCc3ccccc3)CC2)C1=O the “Ratio ED50” value [1] was 5.5, the Activity [2] was “inactive” and the Time [3] was 4 h. The Time [4] was 4 h, the Activity [5] was “inactive” and the TD50 [6] was greater than 200 mg/kg. For the same compound, the Activity [7] was “Non-Toxic”, the MED [8] was “inactive” and the selectivity ratio [9] was greater than 2.23. For the same compound, the Time [10] was 4 h, the minimal effective dose [11] was 100 mg/kg and the minimal neurotoxic dose [12] was 300 mg/kg. It also gave an ED50 [13] of 89.4 mg/kg and a Time [14] of 4 h.
